Measurements from different studies.
Compare with care: the assays were run in different laboratories.
CDK18: Cyclin-dependent kinase 18 (CDK18, Homo sapiens, UniProt Q07002)
CDK18 with cyclin Y: Cyclin-dependent kinase 18, with cyclin Y (CDK18, Homo sapiens, UniProt Q07002)

C=CC(=O)N1CCC[C@@H](n2nc(-c3ccc(Oc4ccccc4)cc3)c3c(N)ncnc32)C1
inhibition (CDK18; enzyme activity, inhibitor; 1 µM): 3%

C1=C/COCc2cc(ccc2OCCN2CCCC2)Nc2nccc(n2)-c2cccc(c2)COC/1
remaining binding (CDK18; binding; 0.1 µM): 92%

COc1ccc2[nH]c3c4[nH]c5ccc(OC)cc5c4c4c(c3c2c1)C(=O)NC4=O
remaining binding (CDK18; binding; 1 µM): 80%

C=CC(=O)N1CCC([C@@H]2CCNc3c(C(N)=O)c(-c4ccc(Oc5ccccc5)cc4)nn32)CC1
inhibition (CDK18; enzyme activity, inhibitor; 1 µM): 9%

COc1ccc2oc(-c3ccc4nc(N)oc4c3)c/c(=N\c3ccccc3NC(=O)CCN)c2c1
remaining binding (CDK18 with cyclin Y; binding; 1 µM): 108%

CCCCC(=O)Nc1ccc(-c2ccc3ncn(CCC)c(=O)c3c2)cn1
remaining binding (CDK18; binding, competition with immobilised ligand; 0.5 µM): 100%

CC(C)S(=O)(=O)c1ccc2nccc(Nc3ccc4sc(C5CCCC5)nc4c3)c2c1
activity vs control (CDK18 with cyclin Y; enzyme activity, inhibitor; 1 µM): 104%

Cc1ccc(NC(=O)c2ccnc(C(F)(F)F)c2)cc1-c1cc(OCCO)nc(N2CCOCC2)c1
remaining binding (CDK18; binding; 1 µM): 100%
